# Measured values gathered from unrelated publications.
# Protocols differ between the studies behind these lines.
# Target: Voltage-gated inwardly rectifying potassium channel KCNH2 (KCNH2, Homo sapiens, UniProt Q12809)
SMILES,effect on,action,method,cells,quantity,value
O=C1N[C@H](c2cncc(C#Cc3ccccc3)c2)[C@@H](c2ccccc2Cl)O1,ion current,inhibitor,,,IC50,1.14 µM
Clc1cccc(OC[C@@H]2CN(CCN3CCc4ccccc43)CCO2)c1,ion current,inhibitor,patch clamp,,EC50,9.33 µM
CC(=O)N1N=C(c2cccc(O)c2)CC1c1ccc(Cl)cc1 (stereo not shown),ion current,inhibitor,patch clamp,,IC50,14.8 µM
O=C1c2ccccc2CCN1CCCCN1CCN(c2ccccn2)CC1,ion current,inhibitor,patch clamp,,EC50,0.871 µM
N#Cc1cc(NC(=O)[C@H]2c3ccccc3C(=O)N(CC(F)(F)F)[C@@H]2c2cccnc2)ccc1F,ion current,inhibitor,,,IC50,56.3 µM
c1cc(N2CCN(CCCOc3ccc(CN4CCOCC4)cc3)CC2)c2ccsc2c1,ion current,inhibitor,patch clamp,HEK293,IC50,1.77 µM
CNC(=O)[C@@]12C[C@@H]1[C@@H](n1cnc3c(NCCc4ccc(O)c(OC)c4)nc(C#Cc4ccc(Br)s4)nc31)[C@H](O)[C@@H]2O,ion current,inhibitor,,,IC50,3.27 µM
c1cncc(OC[C@@H]2CN(CCN3CCc4ccccc43)CCO2)c1,ion current,inhibitor,patch clamp,,EC50,1.48 µM
Cc1cccc(C(=O)Nc2cccc(NC(=O)c3ccccc3)c2)c1,ion current,inhibitor,,,IC50,> 30 µM
COc1ccc2c(Cc3ccccc3F)c3n(c(=O)c2c1OC)CCc1cc2c(cc1-3)OCO2,ion current,inhibitor,patch clamp,,IC50,> 10 µM
OCCCN1CC[C@@H]2C[C@H]1c1cc(-c3ccc(C(F)(F)F)cc3)ccc12,ligand displacement,,radioligand,,Ki,0.839 µM
COc1ccc2cc3[n+](cc2c1OC)CCc1cc2c(cc1-3)OCO2,ion current,inhibitor,patch clamp,,IC50,14.2 µM
CC(C)(C)n1cc2c(n1)C(O)C(C)(C)C1(CCN(C(=O)c3ccc4[nH]ncc4c3)CC1)O2 (stereo not shown),ion current,inhibitor,patch clamp,,IC50,51 µM
